Data on 2 molecules can be found in article PMC4869831 (Nature structural & molecular biology, 2011).

One experiment deals with ATR (Mus musculus, UniProt Q9JKK8). The class given is cell-based. The following applies: increasing doses of caffeine. In short, it runs like this:
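3T3 TopBP1-ER mouse cells (15000/well) were plated the day before on gelatine-coated wells. Graded caffeine doses were added for 15 min at 37 °C, then 4-OHT for 60 min at 37 °C. Cells were paraformaldehyde-fixed and stained for γH2AX by immunofluorescence. Automated 10x imaging gave mean γH2AX per DAPI-masked nucleus from ≥300 cells/well. Values were normalized to no-4-OHT (min) and 4-OHT-only (max) controls. Error bars s.d.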

Another experiment concerns IGF-IR. The following applies: equally potent on both kinases in vitro; cited from earlier work.

Sequence of ATR (Q9JKK8 whole entry): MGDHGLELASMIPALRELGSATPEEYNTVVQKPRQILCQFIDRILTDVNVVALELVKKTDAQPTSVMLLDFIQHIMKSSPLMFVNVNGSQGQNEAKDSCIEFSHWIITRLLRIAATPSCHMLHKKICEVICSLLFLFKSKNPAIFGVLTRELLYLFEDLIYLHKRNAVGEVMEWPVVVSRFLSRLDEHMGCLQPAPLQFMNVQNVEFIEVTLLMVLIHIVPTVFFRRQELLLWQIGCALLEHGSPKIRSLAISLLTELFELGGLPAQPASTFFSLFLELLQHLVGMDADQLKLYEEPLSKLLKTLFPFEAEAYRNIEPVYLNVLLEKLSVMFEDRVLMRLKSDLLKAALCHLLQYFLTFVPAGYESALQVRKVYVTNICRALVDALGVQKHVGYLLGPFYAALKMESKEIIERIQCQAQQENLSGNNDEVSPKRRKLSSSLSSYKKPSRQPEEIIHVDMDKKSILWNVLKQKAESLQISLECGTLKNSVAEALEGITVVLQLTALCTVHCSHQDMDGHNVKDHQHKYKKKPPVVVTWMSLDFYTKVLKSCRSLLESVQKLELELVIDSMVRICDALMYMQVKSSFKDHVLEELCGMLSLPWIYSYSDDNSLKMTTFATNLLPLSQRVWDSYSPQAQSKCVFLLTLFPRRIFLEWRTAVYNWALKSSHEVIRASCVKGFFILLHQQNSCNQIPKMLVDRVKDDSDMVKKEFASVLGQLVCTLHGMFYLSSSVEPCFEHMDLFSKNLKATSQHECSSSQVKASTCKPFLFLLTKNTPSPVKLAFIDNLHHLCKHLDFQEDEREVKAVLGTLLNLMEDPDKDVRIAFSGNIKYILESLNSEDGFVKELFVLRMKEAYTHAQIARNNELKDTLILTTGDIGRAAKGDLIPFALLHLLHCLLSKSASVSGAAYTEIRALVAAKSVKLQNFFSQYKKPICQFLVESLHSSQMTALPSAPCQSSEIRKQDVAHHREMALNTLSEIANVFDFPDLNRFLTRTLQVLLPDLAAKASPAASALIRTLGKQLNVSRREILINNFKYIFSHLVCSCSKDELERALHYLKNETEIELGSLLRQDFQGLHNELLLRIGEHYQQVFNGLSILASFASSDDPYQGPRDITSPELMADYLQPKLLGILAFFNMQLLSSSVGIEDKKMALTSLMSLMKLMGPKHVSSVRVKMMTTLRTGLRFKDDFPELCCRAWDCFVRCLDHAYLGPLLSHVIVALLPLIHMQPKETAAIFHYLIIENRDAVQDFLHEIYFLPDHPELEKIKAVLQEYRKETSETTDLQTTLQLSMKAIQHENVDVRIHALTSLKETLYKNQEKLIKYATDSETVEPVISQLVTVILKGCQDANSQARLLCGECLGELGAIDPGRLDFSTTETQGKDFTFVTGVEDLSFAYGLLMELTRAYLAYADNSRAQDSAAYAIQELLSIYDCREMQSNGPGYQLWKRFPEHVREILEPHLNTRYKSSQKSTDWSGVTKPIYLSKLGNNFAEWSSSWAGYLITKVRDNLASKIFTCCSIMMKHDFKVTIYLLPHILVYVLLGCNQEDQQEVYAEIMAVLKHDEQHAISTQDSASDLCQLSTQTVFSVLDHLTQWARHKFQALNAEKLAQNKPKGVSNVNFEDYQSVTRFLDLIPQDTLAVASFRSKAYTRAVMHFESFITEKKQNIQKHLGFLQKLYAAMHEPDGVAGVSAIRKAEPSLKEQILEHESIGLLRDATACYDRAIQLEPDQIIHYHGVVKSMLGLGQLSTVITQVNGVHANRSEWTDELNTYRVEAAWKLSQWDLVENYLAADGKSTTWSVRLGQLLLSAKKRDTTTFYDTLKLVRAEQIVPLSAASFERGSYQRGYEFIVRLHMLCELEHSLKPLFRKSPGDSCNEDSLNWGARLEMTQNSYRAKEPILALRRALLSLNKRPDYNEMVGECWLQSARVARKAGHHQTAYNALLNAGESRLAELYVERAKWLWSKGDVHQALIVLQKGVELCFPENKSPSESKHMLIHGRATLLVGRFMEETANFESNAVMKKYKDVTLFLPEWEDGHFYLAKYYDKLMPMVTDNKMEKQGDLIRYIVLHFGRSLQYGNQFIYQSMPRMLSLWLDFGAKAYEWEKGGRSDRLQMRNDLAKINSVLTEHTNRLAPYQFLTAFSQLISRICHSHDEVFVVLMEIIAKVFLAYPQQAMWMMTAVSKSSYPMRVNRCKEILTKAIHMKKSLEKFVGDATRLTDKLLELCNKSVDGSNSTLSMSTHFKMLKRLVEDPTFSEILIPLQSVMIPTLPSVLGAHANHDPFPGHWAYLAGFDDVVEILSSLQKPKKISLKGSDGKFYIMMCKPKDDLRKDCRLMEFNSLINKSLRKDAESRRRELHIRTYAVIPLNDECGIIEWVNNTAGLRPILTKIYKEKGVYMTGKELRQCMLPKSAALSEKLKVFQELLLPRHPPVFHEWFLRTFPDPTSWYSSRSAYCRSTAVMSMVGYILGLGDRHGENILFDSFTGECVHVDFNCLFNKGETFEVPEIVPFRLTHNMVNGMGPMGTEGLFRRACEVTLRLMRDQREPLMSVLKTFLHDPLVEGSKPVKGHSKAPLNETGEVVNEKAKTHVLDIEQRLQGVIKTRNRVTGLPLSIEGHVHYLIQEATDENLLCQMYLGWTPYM

Turning to `Cn1c(=O)c2c(ncn2C)n(C)c1=O` [Caffeine], on ATR, the “nuclear γH2AX signal induced by 4-OHT” value is recorded as “stepwise decrease in the γH2AX signal”. As to `Nc1ncnc2c1c(-c1cccc(OCc3ccccc3)c1)cn2[C@H]1C[C@@H](CN2CCC2)C1` [NVP-AEW541], the “selectivity against IGF-IR vs InsR in cellulo” value in the experiment on IGF-IR is 26 fold.
